Reference: ChEMBL document CHEMBL3875214, “Quercetin-glutamic acid conjugate with a non-hydrolysable linker; a novel scaffold for multidrug resistance reversal agents through inhibition of P-glycoprotein” (Bioorg Med Chem, 2017)
Calls of active or inactive are those of the source. The rule behind the calls is not given here.

Tests used:
Homo sapiens [1] = species on record: Homo sapiens; assay: Inhibition of P-gp in human MES-SA/Dx5 cells assessed as potentiation of paclitaxel-induced cytotoxicity by measuring fold reduction in paclitaxel EC50 at 5 uM after 72 hrs by MTT assay relative to untreated control; assay type: cell-based
How it was run: (§1)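 MES-SA/Dx5 cells were seeded at 5×10^3 per well in complete RPMI-1640 and left 24 h at 37 °C, 5% CO2. Anticancer drug was added at 0.0001–100 µM final, with or without modulator at 5 µM (1% DMSO), for 72 h. Viability was read by MTT at 570 nm and survival % was blank-corrected against 1% DMSO controls. IC50s came from survival curves. Fold reversal = IC50 untreated / IC50 with modulator. Three independent experiments were run, reported as mean ± SD.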

[2] = Antioxidant activity assessed as DPPH radical scavenging activity; assay type: functional
Homo sapiens [3] = species on record: Homo sapiens; assay: Inhibition of P-gp in human MES-SA/Dx5 cells assessed as potentiation of actinomycin D-induced cytotoxicity by measuring fold reduction in actinomycin D EC50 at 5 uM after 72 hrs by MTT assay relative to untreated control; assay type: cell-based; how it was run: as §1
Homo sapiens [4] = species on record: Homo sapiens; assay: Inhibition of P-gp in human MES-SA/Dx5 cells assessed as potentiation of vinblastine-induced cytotoxicity by measuring fold reduction in vinblastine EC50 at 5 uM after 72 hrs by MTT assay relative to untreated control; assay type: cell-based; how it was run: as §1
Homo sapiens [5] = species on record: Homo sapiens; assay: Inhibition of P-gp in human MES-SA/Dx5 cells assessed as potentiation of doxorubicin-induced cytotoxicity by measuring fold reduction in doxorubicin EC50 at 5 uM after 72 hrs by MTT assay relative to untreated control; assay type: cell-based; how it was run: as §1
[6] = Half life in P-gp over-expressing human MES-SA/Dx5 cells up to 100 uM by HPLC analysis; assay type: ADME, cell-based
How it was run: (§2)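 MES-SA or MES-SA/Dx5 cells were incubated with compound for up to 48 h (0, 24, 48 h). Cell lysates were analysed by HPLC for intact compound and for released quercetin, and half-lives were derived from these measurements.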

[7] = Inhibition of P-gp in human MES-SA/Dx5 cells assessed as potentiation of vinblastine-induced cytotoxicity by measuring compound concentration required for reduction of vinblastine IC50 by half after 72 hrs by MTT assay; assay type: cell-based; conditions: MES-SA/Dx5, 72 h
[8] = Inhibition of P-gp in human MES-SA/Dx5 cells assessed as potentiation of doxorubicin-induced cytotoxicity by measuring compound concentration required for reduction of doxorubicin IC50 by half after 72 hrs by MTT assay; assay type: cell-based; conditions: MES-SA/Dx5, 72 h
[9] = Inhibition of P-gp in human MES-SA/Dx5 cells assessed as potentiation of paclitaxel-induced cytotoxicity by measuring compound concentration required for reduction of paclitaxel IC50 by half after 72 hrs by MTT assay; assay type: cell-based; conditions: MES-SA/Dx5, 72 h
[10] = Stability in P-gp over-expressing human MES-SA/Dx5 cells assessed as reduction in quercetin release up to 100 uM by HPLC analysis; assay type: ADME, cell-based; how it was run: as §2
[11] = Stability in human MES-SA cells assessed as reduction in quercetin release up to 100 uM by HPLC analysis; assay type: ADME, cell-based; how it was run: as §2
[12] = Inhibition of P-gp in human MES-SA/Dx5 cells assessed as potentiation of actinomycin D-induced cytotoxicity by measuring compound concentration required for reduction of actinomycin D IC50 by half after 72 hrs by MTT assay; assay type: cell-based; conditions: MES-SA/Dx5, 72 h
Homo sapiens [13] = species on record: Homo sapiens; assay: Inhibition of P-gp in human MES-SA/Dx5 cells assessed as increase in doxorubicin accumulation at 5 uM after 30 mins by flow cytometry relative to control; assay type: cell-based
Homo sapiens [14] = species on record: Homo sapiens; assay: Activity at human P-gp expressed in membranes assessed as stimulation of P-gp ATPase activity at 100 uM after 40 mins in presence of MgATP by […] relative to control
How it was run: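 Human Pgp membrane, 25 µg, incubated at 37 °C with compound at 100 µM, alongside Na3VO4 (100 µM) and 0.1% DMSO solvent controls. Reaction was started with 5 mM MgATP and run 40 min at 37 °C. Leftover ATP was read as luciferase luminescence after 20 min at room temperature. Activity was taken as the luminescence drop relative to the Na3VO4 sample.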

[15] = Half life in human MES-SA cells up to 100 uM by HPLC analysis; assay type: ADME, cell-based; how it was run: as §2

Row | SMILES | fold change (FC) (Homo sapiens [1]) | Activity [2] | fold change (FC) (Homo sapiens [3]) | fold change (FC) (Homo sapiens [4]) | fold change (FC) (Homo sapiens [5]) | half-life [6] [h] | EC50 [7] [µM] | EC50 [8] [µM] | EC50 [9] [µM] | Stability [10] | Stability [11] | EC50 [12] [µM] | fold change (FC) (Homo sapiens [13]) | fold change (FC) (Homo sapiens [14]) | half-life [15] [h]
1 | O=c1c(O)c(-c2ccc(O)c(O)c2)oc2cc(O)cc(O)c12 | 2.48 | Active | 3.06 | 2.75 | 1.94 | – | – | – | – | – | – | – | – | – | –
2 | O=C(O)CC[C@H](NC(=O)COc1cc(O)c2c(=O)c(O)c(-c3ccc(O)c(O)c3)oc2c1)C(=O)O | 34.6 | Active | 48.4 | 26 | 25.6 | 30 | 2.5 | 2.2 | 2.1 | Stable | Stable | 2.3 | 2.3 | 3.1 | 30
3 | O=C(O)CC[C@H](NCCOc1cc(O)c2c(=O)c(O)c(-c3ccc(O)c(O)c3)oc2c1)C(=O)O | 17.3 | Active | 20.5 | 16.2 | 22.3 | 56 | 2.4 | 2.8 | 2.5 | Stable | Stable | 2.7 | 2.1 | 2.8 | 56
